ChEMBL document CHEMBL4261567, “Phenylethynyl-substituted Heterocycles Inhibit Cyclin D1 and Induce the Expression of Cyclin-dependent Kinase Inhibitor p21Wif1/Cip1 in Colorectal Cancer Cells” (Medchemcomm, 2018)
Activity calls are given as the source filed them. The calls are words filed in the database; no cut-off is given here.

Tests used:
LS174T [1] = experiment: Antiproliferative activity against human LS174T cells assessed as inhibition of cell proliferation at 10 uM after 4 days by Vi-Cell cell viability analyzer based method relative to control; type: functional; conditions: 96 h
How it was run: (§1)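 Cells (colon LS174T, HT-29, Caco2; lung epithelial BEAS-2B; fibroblast HEL 299) were kept in RPMI or DMEM with 5% or 10% FBS plus 1% penicillin/streptomycin. 3 × 10^4 cells per well were exposed to DMSO or compound. After 4 days, cell number and viability were counted on a Vi-Cell analyzer. Results are given as percent inhibition of proliferation at the stated concentration.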

LS174T [2] = experiment: Antiproliferative activity against human LS174T cells assessed as inhibition of cell proliferation at 1 uM after 4 days by Vi-Cell cell viability analyzer based method relative to control; type: functional; conditions: 96 h; how it was run: as §1
LS174T [3] = experiment: Antiproliferative activity against human LS174T cells assessed as inhibition of cell proliferation at 100 nM after 4 days by Vi-Cell cell viability analyzer based method relative to control; type: functional; conditions: 96 h; how it was run: as §1
LS174T [4] = experiment: Antiproliferative activity against human LS174T cells assessed as inhibition of cell proliferation at 30 nM after 4 days by Vi-Cell cell viability analyzer based method relative to control; type: functional; conditions: 96 h; how it was run: as §1
HT-29 [5] = experiment: Antiproliferative activity against human HT-29 cells assessed as inhibition of cell proliferation at 1 uM after 4 days by Vi-Cell cell viability analyzer based method relative to control; type: functional; conditions: HT-29, 96 h; how it was run: as §1
Caco-2 [6] = experiment: Antiproliferative activity against human Caco2 cells assessed as inhibition of cell proliferation at 1 uM after 4 days by Vi-Cell cell viability analyzer based method relative to control; type: functional; conditions: Caco-2, 96 h; how it was run: as §1
[7] = Cytotoxicity against human HEL299 cells assessed as inhibition of cell proliferation at 10 uM after 4 days by Vi-Cell cell viability analyzer based method relative to control; parameters: species or system HEL 299; how it was run: as §1
[8] = Cytotoxicity against human HEL299 cells assessed as inhibition of cell proliferation at 1 uM after 4 days by Vi-Cell cell viability analyzer based method relative to control; parameters: species or system HEL 299; how it was run: as §1
[9] = Cytotoxicity against human BEAS2B cells assessed as inhibition of cell proliferation at 10 uM after 4 days by Vi-Cell cell viability analyzer based method relative to control; parameters: species or system BEAS-2B; how it was run: as §1
[10] = Cytotoxicity against human BEAS2B cells assessed as inhibition of cell proliferation at 1 uM after 4 days by Vi-Cell cell viability analyzer based method relative to control; parameters: species or system BEAS-2B; how it was run: as §1
[11] = target: G1/S-specific cyclin-D1 (Homo sapiens) (UniProt P24385); experiment: Inhibition of cyclin D1 in human LS174T cells assessed as reduction in protein level at 300 nM by Western blot analysis; type: cell-based
How it was run: (§2)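 LS174T cells were treated at 300 nM. Lysates were western blotted with antibodies to cyclin D1 and p21Wif1/Cip1, using β-tubulin as the loading control.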

[12] = target: G1/S-specific cyclin-D1 (Homo sapiens) (UniProt P24385); experiment: Inhibition of cyclin D1 in human LS174T cells assessed as induction of p21 waf1/cip1 expression at 300 nM by Western blot analysis; type: cell-based; how it was run: as §2
LS174T [13] = experiment: Antiproliferative activity against human LS174T cells assessed as inhibition of cell proliferation after 4 days by Vi-Cell cell viability analyzer based method; type: functional; conditions: 96 h
How it was run: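 LS174T cells in RPMI or DMEM with 5% or 10% FBS plus 1% penicillin/streptomycin were seeded at 3 × 10^4 cells per well. They were treated with DMSO or a range of compound concentrations, and cell number and viability were counted on a Vi-Cell analyzer after 4 days. IC50 was fitted from the dose-response curve.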

HT-29 [14] = experiment: cells; conditions: Homo sapiens, HT-29, 96 h, read-out: INH
Caco-2 [15] = experiment: cells; conditions: Homo sapiens, Caco-2, 96 h, read-out: INH
[16] = target: S-adenosylmethionine synthase isoform type-2 (Homo sapiens) (UniProt P31153); experiment: Binding affinity to GST-tagged MAT2A (unknown origin) expressed in Escherichia coli BL21 by Western blot based pull down assay
How it was run: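 Recombinant MAT2A was incubated with or without the biotinylated probe, and the complex was captured on streptavidin beads. Bound protein was eluted with 2.5 mM D-(+)-biotin, run on 10% SDS-PAGE, and detected by western blot with an anti-MAT2A antibody.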

Sequence of G1/S-specific cyclin-D1 (Homo sapiens) (P24385 whole entry): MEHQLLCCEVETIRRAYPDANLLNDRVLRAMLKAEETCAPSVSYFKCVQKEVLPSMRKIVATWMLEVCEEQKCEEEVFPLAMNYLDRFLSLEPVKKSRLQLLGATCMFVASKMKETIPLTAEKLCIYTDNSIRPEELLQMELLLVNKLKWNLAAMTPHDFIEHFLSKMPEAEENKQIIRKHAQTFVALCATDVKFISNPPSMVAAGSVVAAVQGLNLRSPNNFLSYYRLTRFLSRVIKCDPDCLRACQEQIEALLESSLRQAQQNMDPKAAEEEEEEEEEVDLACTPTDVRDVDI
Sequence of S-adenosylmethionine synthase isoform type-2 (Homo sapiens) (P31153 whole entry, looked up, canonical isoform): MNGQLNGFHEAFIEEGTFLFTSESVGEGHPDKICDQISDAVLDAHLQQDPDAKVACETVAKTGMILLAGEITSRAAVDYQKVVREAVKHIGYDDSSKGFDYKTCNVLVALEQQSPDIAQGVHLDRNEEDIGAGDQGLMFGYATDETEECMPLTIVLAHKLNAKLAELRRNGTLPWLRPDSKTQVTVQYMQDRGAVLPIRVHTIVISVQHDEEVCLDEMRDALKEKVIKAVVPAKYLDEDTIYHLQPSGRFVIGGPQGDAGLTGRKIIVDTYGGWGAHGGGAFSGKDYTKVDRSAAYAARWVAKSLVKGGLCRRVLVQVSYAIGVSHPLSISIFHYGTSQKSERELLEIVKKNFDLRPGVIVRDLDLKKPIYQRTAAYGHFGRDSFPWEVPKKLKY

Structure (SMILES) | inhibition at 10 µM (LS174T [1]) | inhibition at 1 µM (LS174T [2]) | inhibition at 0.1 µM (LS174T [3]) | further results
Fc1cccc(F)c1C#Cc1ccc(-n2cccc2)nc1 | 95.3% | 80.5% | 0% | –
CN(C)c1ccc2cc(C#Cc3c(F)cccc3F)ccc2n1 | 38.7% | 2% | – | –
CN1CCN(c2ncc(C#Cc3c(F)cccc3F)c3ccccc23)CC1 | 100% | 23.2% | – | –
CNc1ncc(C#Cc2c(F)cccc2F)c2ccccc12 | 98.9% | 99.8% | 99.5% | inhibition at 0.03 µM (LS174T [4]): 94.5%; inhibition at 1 µM (HT-29 [5]): 76.8%; inhibition at 1 µM (Caco-2 [6]): 58.3%; inhibition at 96 h, 10 µM [7]: 9.5%; inhibition at 96 h, 1 µM [8]: 6.3%; inhibition at 96 h, 10 µM [9]: 19.2%; inhibition at 96 h, 1 µM [10]: 5.8%; inhibition [11]: Active; inhibition [12]: Active; IC50 (LS174T [13]): 4.2 nM
CN(C)c1ncc(C#Cc2c(F)cccc2F)c2ncccc12 | 85.2% | 87.9% | 59.5% | –
Fc1cccc(F)c1C#Cc1ccc(N2CCOCC2)cc1 | 32.1% | 13% | – | –
Fc1cccc(F)c1C#Cc1cnc(Cl)c2ccccc12 | 94% | 48.1% | 0.8% | –
Cn1ccc2cc(C#Cc3c(F)cccc3F)ccc21 | 95.2% | 77.7% | 3% | –
O=c1[nH]cc(F)c(=O)[nH]1 [FLUOROURACIL] | 82.3% | 6.5% | – | inhibition at 1 µM (HT-29 [5]): 11.6%; inhibition at 1 µM (Caco-2 [6]): 37.7%; inhibition at 96 h, 10 µM [7]: 64.6%; inhibition at 96 h, 1 µM [8]: 12.1%; inhibition at 96 h, 10 µM [9]: 57.5%; inhibition at 96 h, 1 µM [10]: 4.5%; inhibition at 10 µM (HT-29 [14]): 82.9%; inhibition at 10 µM (Caco-2 [15]): 60.2%
Fc1cccc(F)c1C#Cc1ccc2ccccc2n1 | 93.8% | 67.3% | 6.1% | –
Cc1ccc(C)n1-c1ccc(C#Cc2c(F)cccc2F)cc1 | 78.8% | 20.9% | – | –
Nc1ccnc2cc(C#Cc3c(F)cccc3F)ccc12 | 97.7% | 23.6% | – | –
Fc1cccc(F)c1C#Cc1cccc2[nH]ncc12 | 96.2% | 19.8% | – | –
Fc1cccc(F)c1C#Cc1ccnc2cc(Cl)ccc12 | 74.3% | 36% | – | –
O=C1CCCCN1c1ccc(C#Cc2c(F)cccc2F)cc1 | 68.1% | 6.4% | – | –
Fc1cccc(F)c1C#Cc1cnc2ccccc2c1Cl | 80.4% | 51.5% | 0% | –
Fc1cccc(F)c1C#Cc1cnc2[nH]ccc2c1 | 77.9% | 17.3% | – | –
CN(C)c1ccc(C#Cc2c(F)cccc2F)cc1 | – | – | – | inhibition [11]: Active; inhibition [12]: Active; IC50 (LS174T [13]): 25.1 nM
Fc1cccc(F)c1C#Cc1ccc2nccc(Cl)c2c1 | 89.7% | 43.8% | – | –
Fc1cccc(F)c1C#Cc1cccc2cnccc12 | 93.6% | 64.2% | – | –
CN(C)c1ccc(C#Cc2c(F)cccc2F)cn1 | 83.6% | 77.9% | 0% | –
Fc1cccc(F)c1C#Cc1ccc2cnccc2c1 | 82.4% | 11.6% | – | –
CN(C)c1cnc(C#Cc2c(F)cccc2F)cn1 | 91.6% | 22.9% | – | –
Fc1cccc(F)c1C#Cc1nccc2ccccc12 | 96.7% | 35.4% | – | –
Fc1cccc(F)c1C#Cc1cc2ccccc2nc1Cl | 85.1% | 28.4% | – | –
Fc1cccc(F)c1C#Cc1ccnc2ccccc12 | 59% | 15.4% | – | –

Structure (SMILES) | inhibition at 10 µM (LS174T [1]) | inhibition at 1 µM (LS174T [2]) | inhibition at 0.1 µM (LS174T [3]) | further results
Fc1cccc(F)c1C#Cc1ccc2[nH]ncc2c1 | 82.9% | 17.6% | – | –
Fc1cccc(F)c1C#Cc1ccc2cn[nH]c2c1 | 97% | 81.5% | – | –
Fc1cccc(F)c1C#Cc1ccc2nc(Cl)ccc2c1 | 63.3% | 21.2% | – | –
Fc1cccc(F)c1C#Cc1cnc2c(F)cccc2c1 | 89.1% | 63.6% | 8.8% | –
Cn1ncc2ccc(C#Cc3c(F)cccc3F)cc21 | 98.1% | 85.9% | 0% | –
Fc1cccc(F)c1C#Cc1cnc2ccccc2c1 | 90.4% | 41.7% | 0% | –
Fc1cccc(F)c1C#Cc1cccc2cccnc12 | 92.7% | 47.6% | – | –
Fc1cccc(F)c1C#Cc1ccc2c(Cl)ccnc2c1 | 70.8% | 23.1% | – | –
Fc1cccc(F)c1C#Cc1ccc(-n2cccc2)cc1 | 96.7% | 77.5% | 11% | –
Fc1cccc(F)c1C#Cc1cncc2ccccc12 | 87.9% | 16.5% | – | –
Fc1ccc2ccnc(C#Cc3c(F)cccc3F)c2c1 | 96.2% | 71.1% | 0% | –
CN(CC(=O)NCCOCCOCCNC(=O)CCCC[C@@H]1SC[C@@H]2NC(=O)N[C@@H]21)c1ccc(C#Cc2c(F)cccc2F)c2ccccc12 | – | – | – | Activity [16]: Active
Nc1ncc(C#Cc2c(F)cccc2F)c2ccccc12 | 93.1% | 86.2% | 35.5% | –
Fc1cccc(F)c1C#Cc1ccc2[nH]ccc2c1 | 91.5% | 52.9% | – | –
CN1CCN(c2ccc(C#Cc3c(F)cccc3F)cc2)CC1 | 99.6% | 19.9% | – | –
Fc1cccc(F)c1C#Cc1ccc2cccnc2c1 | 99.4% | 90.7% | 2.9% | –
Fc1cccc(F)c1C#Cc1cccc2ncccc12 | 94.7% | 43.1% | – | –
Cn1ncc2cc(C#Cc3c(F)cccc3F)ccc21 | 94.6% | 58.4% | 0% | –
Fc1ccc2cc(C#Cc3c(F)cccc3F)cnc2c1 | 95.1% | 69.4% | 14.8% | –
Fc1cccc(F)c1C#Cc1ccc2cncnc2c1 | 96.3% | 33.8% | – | –
Nc1ccc2ncc(C#Cc3c(F)cccc3F)cc2c1 | 9.2% | – | – | –
CN(C)c1ncc(C#Cc2c(F)cccc2F)c2ccccc12 | 97.6% | 99.5% | 81.7% | inhibition at 0.03 µM (LS174T [4]): 86%; inhibition at 1 µM (HT-29 [5]): 35.9%; inhibition at 1 µM (Caco-2 [6]): 54.5%; inhibition at 96 h, 10 µM [7]: 11.7%; inhibition at 96 h, 1 µM [8]: 13.9%; inhibition at 96 h, 10 µM [9]: 16.2%; inhibition at 96 h, 1 µM [10]: 1.5%; inhibition [11]: Active; inhibition [12]: Active; IC50 (LS174T [13]): 11.8 nM
Nc1ccnc2ccc(C#Cc3c(F)cccc3F)cc12 | 93.9% | 66.2% | 0% | –
CN(C)c1ccc(C#Cc2c(F)cccc2F)nc1 | 85.2% | 68.9% | 15.1% | –
Fc1cccc(F)c1C#Cc1ccc2ncccc2c1 | 80.1% | 11% | – | –
